Only some compounds are listed: those with a hit (about 2.9% of all), similar ones and a draw of the others.
Env fusion inh: HIV envelope-mediated fusion inhibition; HeLa-JRFL Env/CEM21 cell fusion, luciferase; inhibition, % at 12.3 µM; 360,000 compounds, 1.1% hits;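 active = mean replicate inhibition score of at least 50 and every replicate individually at or above 50; inconclusive = only one of the two criteria met; inactive = mean below 50 and not all replicates reaching 50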;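 also: 0% = plate neutral controls and 100% = maraviroc near 300 nM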
GSIS activator: primary screen for activators of insulin secretion dependent on glucose, INS-1E cells, GLuc reporter luminescence; INS-1E GLuc reporter insulin secretion, 2-3 h; activation, % at 16.6 µM; 370,000 compounds, 0.61% hits;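 active = lowest replicate activation of at least 40%, so every replicate reaches that level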;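 also: 0% = median of neutral control wells and 100% = median of IBMX positive control wells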
Cneo AK release: causes C. neoformans cell lysis; AID 651654; 360,000 compounds, 0.2% hits; adenylate kinase release luminescence, 4 h; normalised: neutral wells 0, clomiphene wells 100; lysis activity, % at 15 µM;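 active = mean lysis activity across replicates of at least 80%, whatever share of replicates individually reach that level; inactive = mean lysis activity below 80%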
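Material: C. neoformans cells; Schedule: 4 h static compound exposure, 37 °C, read 1 h post-reagent; Measured by: adenylate kinase release luminescence; Read-out: signal increase indicating cell lysis; Controls: Clomiphene as positive lysis control.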
CDK5 p35 inh: inhibitors of human CDK5/p35 kinase; Q00535+Q15078; Recombinant CDK5/p35, ADP-Glo luminescence, 60 min; inhibition, % at 10 µM; 330,000 compounds, 0.01% hits;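 active = highest replicate inhibition of at least 50% and at least 75% of replicates reaching 50%; inconclusive = only one of the two criteria met; inactive = both criteria failed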;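 also: plate controls were DMSO neutral control for no effect and GW8510 at 10 µM for full effect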
dFosB activator: enhances mouse delta FosB homodimer DNA binding; P13346; activation, % at 25 µM; purified delta FosB, TAMRA-CDK5 oligo fluorescence polarization; percent of positive-control signal above neutral wells; 340,000 compounds, 0.99% hits;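 active = mean activation above about 17%, with every replicate also reaching it, limit read from the data, passing the limit was not always enough; inconclusive = only one of the two conditions met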
Target sequence (P13346 whole entry, looked up): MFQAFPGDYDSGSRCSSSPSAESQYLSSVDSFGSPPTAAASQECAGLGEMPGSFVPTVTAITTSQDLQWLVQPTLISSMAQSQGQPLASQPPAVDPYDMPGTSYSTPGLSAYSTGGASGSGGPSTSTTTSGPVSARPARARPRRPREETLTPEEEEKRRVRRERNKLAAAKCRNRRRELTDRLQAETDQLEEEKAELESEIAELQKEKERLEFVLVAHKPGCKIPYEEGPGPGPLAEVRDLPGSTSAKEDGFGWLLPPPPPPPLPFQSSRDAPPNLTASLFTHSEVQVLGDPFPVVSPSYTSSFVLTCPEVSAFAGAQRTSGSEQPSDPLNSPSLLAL
PAX8 inh HTS: inhibitors of PAX8 transcriptional activity in RMG-I cells; RMG-I TPO-luciferase reporter, SteadyGlo, 24 h; inhibition, % at 12.6 µM; 360,000 compounds, 1.2% hits; AID 652154;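 active = mean replicate inhibition at least 60% with every replicate also reaching 60%; inconclusive = only one of the two criteria is met; inactive = mean below 60% and not all replicates reaching 60%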;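 also: luciferase light reporting Pax8 driven TPO promoter activity; plate controls were median of neutral control wells for no effect and mitoxantrone controls for full effect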
An asterisk follows results filed as active; ? = inconclusive; / = not tested or not shown; [ ] = remark or other dose.

SMILES	Env fusion inh	GSIS activator	Cneo AK release	CDK5 p35 inh	dFosB activator	PAX8 inh HTS
O=C(Nc1ccccc1N1CCCC1)c1ccc([N+](=O)[O-])o1	-8	9	-2	2	-12	77*
COc1cccc(Cn2c(NCc3ccco3)nc3c2c(=O)n(C)c(=O)n3C)c1	75*	/	/	/	/	19
O=C(NCc1cccs1)C(Cc1ccccc1)NS(=O)(=O)c1cccs1 (stereo not given)	55*	/	-3	1	-2	/
Cc1cc(C)cc(N(C(=O)Cc2cccs2)C(C(=O)NC2CCCCC2)c2ccccn2)c1 (stereo not given)	119*	/	0	1	-9	/
COc1ccccc1CN1C(=O)c2ccccc2[C@](Cc2ccccc2I)(C(=O)NCc2ccccc2)[C@@H]1c1ccc(CO)cc1	60*[16.7 µM]	/	/	/	/	17
COc1ccc(S(=O)(=O)N(C)C[C@@H]2OCCCC[C@H](C)Oc3ccc(NS(=O)(=O)c4ccc(Cl)cc4)cc3C(=O)N([C@H](C)CO)C[C@@H]2C)cc1	/	-4	/	/	/	79*
COc1ccc2c3c([nH]c2c1)[C@@H](CO)N(Cc1ccccc1)CC31CN(C(C)=O)C1	/	-2	/	/	/	/
Cc1ccc(S(=O)(=O)N(C)C[C@H]2Oc3ccc(NC(=O)Nc4c(C)noc4C)cc3CC(=O)N([C@@H](C)CO)C[C@H]2C)cc1	9[16.7 µM]	10	-3	/	/	-2
COc1ccc(CN(C)C[C@@H]2Oc3ccc(NS(C)(=O)=O)cc3CC(=O)N([C@H](C)CO)C[C@H]2C)cc1	12[16.7 µM]	6	97*	/	/	-11
Cn1nnnc1Sc1ncnc2scc(-c3ccc4c(c3)OCO4)c12	-9	58	27	0	-14	101*
O=C1/C(=C/c2cccc(F)c2)CSc2sccc21	/	43*	2	-1	-7	/
Cc1nn(C)c(C)c1/C=C/C(=O)c1ccc(Cl)cc1Cl	56*	-14	/	-1	-11	30
CCC(=O)N(C1=C(NC)C(=O)c2ccccc2C1=O)C(C)C	6	-9	/	0	3	74*
Nc1nc(NCc2ccccc2)nc(NCc2ccccc2)c1[N+](=O)[O-]	10	46*	3	-1	6	2
O=C(Nc1ccccc1F)c1ccc(-c2cccc([N+](=O)[O-])c2)o1	-39	1	-9	0	-2	-130
CCCNC(=O)[C@H]1[C@H](CO)[C@H]2Cn3c(ccc(-c4ccncc4)c3=O)[C@@H]1N2C(=O)CC1CC1	/	10	0	/	/	-3
C/C=C/c1ccc([C@@H]2[C@H](CO)N(C(=O)c3cnccn3)C23CN(C(=O)C2CC2)C3)cc1	/	6	/	/	/	/
S=C1Nc2ccccc2CS1	7	9	1	/	/	31
CCOc1ncccc1C(=O)NCc1cccc(OC)c1	9	88*	1	-1	-6	4
C[C@H](CO)N1C[C@H](C)[C@H](CN(C)C(=O)NC2CCCCC2)Oc2ncc(-c3cccc(C(F)(F)F)c3)cc2C1=O	24[16.7 µM]	-24	4	/	/	33
C[C@H]1CN([C@@H](C)CO)C(=O)c2cc(NC(=O)Cn3cnnn3)ccc2O[C@H]1CN(C)Cc1ccc(C(=O)Nc2ccccc2N)cc1	/	2	3	/	/	/
CC1C(=O)N(Cc2cn(CCC3OCCCO3)nn2)CCS(=O)(=O)N1Cc1ccc(-c2ccc(Cl)c(Cl)c2)cc1 (stereo not given)	64*	/	5	/	/	12
CO[C@@H]1CN(C)C(=O)c2ccc(NC(=O)c3ccc(-c4ccccc4)cc3)cc2OC[C@@H](C)NC[C@@H]1C	/	-9	/	/	/	16
CCCC(=O)NC(c1ccc(N(C)C)cc1)c1c(O)ccc2ccccc12 (stereo not given)	-62	-15	-1	2	-8	9
